Screening data deposited in PubChem BioAssay by The Scripps Research Institute Molecular Screening Center.
TCR-CD3 inh = inhibitors of human TCR-CD3 interaction | 360,000 compounds, 0.37% hits | TAMRA-labeled TCR probe fluorescence, biochemical | inhibition, % at 9.4 µM;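 also: recombinant mutant TCR 2C K166C tagged with TAMRA read by polarization; 0% = receptor in buffer alone and 100% = receptor with positive control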
HTRA1 inh = blocks human HTRA1 serine peptidase; inhibition, % at 5.96 µM; recombinant HTRA1, FP-rhodamine activity-based probe, fluorescence polarization; 340,000 compounds, 0.5% hits; Q92743; in the data active = inhibition above about 36%;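 also: 0% = enzyme with DMSO and 100% = wells lacking enzyme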
PRMT1 inh = blocks human protein arginine methyltransferase 1. Q99873. recombinant PRMT1, activity-based probe fluorescence polarization. inhibition, % at 2.79 µM. 370,000 compounds, 1.3% hits. AID 652257;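 active = inhibition above about 21% made by adding two undisclosed values, limit read from the data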
SIAE primary = human SIAE inhibition, primary screen | Q9HAT2 | SIAE FP-Rh probe binding, fluorescence polarization | inhibition, % at 9.66 µM | 370,000 compounds, 0.69% hits;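 active = inhibition above a cutoff: mean of compounds within the control limits plus 3 SD of those, cut at about 17% in these data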;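 also: 0% = plate median of compound wells and 100% = probe without SIAE protein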
Target sequence (Q9HAT2 whole entry, looked up): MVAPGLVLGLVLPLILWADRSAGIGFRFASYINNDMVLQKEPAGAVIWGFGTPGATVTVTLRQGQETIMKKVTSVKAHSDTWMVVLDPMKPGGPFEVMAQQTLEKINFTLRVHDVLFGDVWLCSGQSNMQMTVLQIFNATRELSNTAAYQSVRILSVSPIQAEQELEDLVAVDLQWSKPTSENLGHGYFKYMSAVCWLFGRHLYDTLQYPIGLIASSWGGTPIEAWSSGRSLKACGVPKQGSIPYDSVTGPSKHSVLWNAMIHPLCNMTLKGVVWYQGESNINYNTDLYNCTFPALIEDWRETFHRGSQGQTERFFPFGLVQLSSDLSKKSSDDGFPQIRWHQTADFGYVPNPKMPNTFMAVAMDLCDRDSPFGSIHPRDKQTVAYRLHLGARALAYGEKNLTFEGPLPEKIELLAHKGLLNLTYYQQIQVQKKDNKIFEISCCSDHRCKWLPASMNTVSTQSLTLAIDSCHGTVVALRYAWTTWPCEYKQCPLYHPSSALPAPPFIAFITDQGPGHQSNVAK
mABHD4 FP = inhibits mouse alpha/beta hydrolase domain 4; purified mABHD4, FP-Rh probe fluorescence polarization; AID 720543; inhibition, % at 8.92 µM; Q8VD66; 370,000 compounds, 0.54% hits;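 active = inhibition exceeding the mean over every tested compound plus 3 SD, cut at about 30% in these data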;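 also: 0% = plate median of compound wells and 100% = S159A mutant with DMSO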
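Assay system: mouse ABHD4 enzyme, wild type / Also added: fluorescent activity-based probe FP-Rh / Doses: single nominal dose of 8.92 µM, 0.89% DMSO final / Timing: 45 min compound pre-incubation plus 60 min probe step, 25 °C / Signal: FP readout, ex 525 nm / em 598 nm / Control set: S159A mutant/DMSO as 100%, compound-well median as 0%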
BSA probe FL = BSA probe counter-screen for TCR-CD3 inhibitors | inhibition, % at 9.4 µM | TAMRA-labeled BSA probe fluorescence counterscreen | 1,200 compounds, 10% hits | shares compounds with TCR-CD3 inh; in the data active = inhibition above about 23%;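 also: 0% = buffer low control and 100% = reference high control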
TCR-CD3 conf = confirmation of human TCR-CD3 interaction inhibitors. 1,200 compounds, 48% hits. shares compounds with TCR-CD3 inh. inhibition, % at 9.4 µM. TAMRA-labeled TCR probe fluorescence binding assay
Active calls of the source: *; . = no result shown. In the library only some 2.5% were active in any assay of this set; here they are far more common. Rule as the data show it, unless noted: active = inhibition above about 19%; inactive = the rest.

SMILES	TCR-CD3 inh	HTRA1 inh	PRMT1 inh	SIAE primary	mABHD4 FP	BSA probe FL	TCR-CD3 conf
O=[N+]([O-])c1ccc2c(c1)/C(=N\O)c1ccccc1-2	1	-7	-1	-22	-5	.	.
CC1(C)OC(=O)C2=C(CC(CCc3ccccc3)OC2c2ccc(Cl)c(Cl)c2)O1 (stereo not given)	-2	.	-4	0	-3	.	.
C/C(=N\NC(=O)c1nnn(-c2nonc2N)c1CN(C)c1ccccc1)c1ccccc1O	41*	29	2	3	-5	-2	29*
Cc1ccc(CNC(=O)CS(=O)(=O)Cc2nc(-c3ccc(C)cc3)oc2C)cc1	-6	1	6	-6	8	.	.
O=C1CC(=O)NC(SCC(=O)Nc2ccccc2[N+](=O)[O-])=N1	26*	5	28*	16	20	-12	15
O=c1ccc2cc3c([nH]c4ccc(Br)cc43)oc-2c1O	38*	62*	91*	64*	60*	-36	14
Cc1c(Br)c(=O)oc2c(Br)c(O)ccc12	2	1	-1	-4	2	.	.
N#Cc1c(SCC(=O)Nc2nncs2)sc2c(O)cc(=O)[nH]c12	27*	-9	46*	-19	3	-13	9
NC(=O)c1ncn([C@@H]2O[C@H](C(=O)N[C@H](Cc3c[nH]c4ccccc34)C(=O)NCC(=O)N3CCCCC3)[C@@H](O)[C@H]2O)n1	0	.	1	6	4	.	.
Cc1ccc(S(=O)(=O)CCC(=O)Oc2ccc3c(C)cc(=O)oc3c2)cc1	23*	-1	7	11	2	-8	0
CC(=O)c1cccc(NC(=O)/C(=C\c2ccco2)NC(=O)c2cccs2)c1	2	-1	19	-2	8	.	.
Cc1ccc(NC(=O)CN(C)C(=O)C(Sc2ccccc2)c2ccccc2)cc1 (stereo not given)	1	-33	5	-12	-13	.	.
COc1ccccc1/C=N/NC(=O)c1ccc(N(C)S(=O)(=O)c2ccccc2)cc1	23*	-33	2	-12	-4	10	10
Cc1c(C(=O)NCc2ccc3c(c2)cc(C)n3C)cccc1[N+](=O)[O-]	12	23	6	2	1	.	.
O=C1CN(C(=O)C2CCC(=O)N(CCc3ccc(Cl)cc3)C2)CCN1 (stereo not given)	-1	3	0	-1	8	.	.
Cc1cc(C)nc(SCC(=O)Nc2ccccc2[N+](=O)[O-])n1	3	5	-5	5	-5	.	.
O=C(N/N=C/c1cccc([N+](=O)[O-])c1O)c1cccs1	29*	9	1	7	23	-10	31*
COc1cc(OC)c(N(C)S(=O)(=O)c2cccc(C(=O)OCC(=O)c3c[nH]c4ccccc34)c2)cc1Cl	38*	-89	0	-108	-88	4	18
CC1=NN(C(=O)c2ccccc2Br)C(O)(c2ccc(Cl)cc2)C1 (stereo not given)	28*	23	-3	-8	2	-7	13
C=CCN(c1ccccc1OC)S(=O)(=O)c1cccc(C(=O)OCC(=O)c2c[nH]c3ccccc23)c1	44*	-87	-1	-111	-88	1	2
Cc1cc2ccccc2n1CCNC(=O)Cc1ccccc1	6	35	5	4	9	.	.
CC1(C(=O)Nc2cccc(Oc3ccccc3)c2)CCN1Cc1cc2ccccc2o1 (stereo not given)	7	.	-2	-10	-12	.	.
COCCNc1oc(-c2ccc(Cl)cc2)nc1C#N	19*	-1	1	-6	3	0	-1
Clc1ccc(CNc2ncnc3[nH]ncc23)c(Cl)c1	-12	-6	7	-6	-13	.	.
CCn1c(O)c(C=NCc2ccccc2)sc1=S	-8	0	2	1	0	.	.
SMILES	TCR-CD3 inh	HTRA1 inh	PRMT1 inh	SIAE primary	mABHD4 FP	BSA probe FL	TCR-CD3 conf
Cc1ccc(NC(=O)NNC(=O)c2cc3ccccc3cc2O)cc1	32*	18	-5	2	-4	-2	21*
C=CCc1cccc2cc(C(=O)NNC(=O)CC#N)c(=O)oc12	29*	4	-1	3	-3	1	15
CCOc1ccc(CCNS(=O)(=O)c2c(C)nc3sccn3c2=O)cc1OCC	-10	.	6	0	1	.	.
COc1ccc([N+](=O)[O-])cc1NC(=S)NC(NC(=O)C(c1ccccc1)c1ccccc1)C(Cl)(Cl)Cl (stereo not given)	74*	-83	-3	-66	-89	33*	59*
CCNc1nc(NCC)n2c(SCC(=O)Nc3ccccc3OC(F)F)nnc2n1	3	-9	-3	-5	4	.	.
Cc1nn(C)c(NC(=O)c2ccc(Cl)cc2Cl)c1Br	-3	6	-3	0	-2	.	.
Cc1nc2ccccc2c(=O)n1/N=C/c1c(O)ccc2ccccc12	24*	5	1	4	5	-9	8
CCc1c(C)sc(NC(=O)OC)c1C(=O)N1CCCCC1	19*	12	7	8	15	21	17
O=C(CN1CCN(c2ccccc2)CC1)N1CCc2[nH]c3ccccc3c2C1	22*	8	2	4	5	3	1
CCNS(=O)(=O)c1ccc(Br)c(C(=O)OC(C)C(=O)NCC2CCCCC2)c1 (stereo not given)	2	-15	0	-3	-1	.	.
COc1ccccc1OCC(=O)N/N=C/c1c(O)ccc2ccccc12	20*	4	6	5	21	-9	18
COc1cc(NC(=O)C(C)(C)C)c(C(=O)OCC(=O)Nc2cc(C)on2)cc1OC	-2	3	2	0	0	.	.
Cc1cc(C)cc(C(=O)Nc2nc3ccccc3[nH]2)c1	-1	0	-1	-3	18	.	.
Cc1[nH]c2ccccc2c1/C=N/NC(=O)c1cccc(Br)c1	.	2	.	.	.	.	.
COc1cccc(C(=O)NCC(=O)N/N=C/c2c(C)[nH]c3ccccc23)c1	-2	0	2	2	2	.	.
Oc1cc(O)cc(C=Cc2ccc(O)c(O)c2)c1	21*	.	18	-3	27	-8	14
COc1ccc(CNC(=O)CN(Cc2ccco2)C(=O)CNS(=O)(=O)c2ccc(F)cc2)cc1	1	5	1	1	1	.	.
O=c1[nH]c(-[n+]2ccccc2)c(/C=N/N=C(\[O-])c2ccccc2)s1	-6	2	5	2	0	.	.
COc1cc([N+](=O)[O-])cc(/C=N/NC(=O)c2cccnc2)c1O	32*	6	0	5	21	-11	19*
